Legend:
[1] = Cytotoxicity against human DU145 cells by rapid colorimetric assay; assay type: functional, cell-based, DU-145
Outline: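 Antiproliferative test on DU-145 cells using the Mosmann method. Seven concentrations were tested in culture medium.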

[2] = molecular target: T1, 3-oxo-5-alpha-steroid 4-dehydrogenase 1 (Homo sapiens) (UniProt P18405); experiment: Inhibition of human 5alpha-1 reductase expressed in HEK293 cells assessed as suppression of conversion of [3]androstenedione at 10 uM incubated for 30 mins by radioactivity-based HPLC analysis; assay type: cell-based
T1 sequence (whole entry): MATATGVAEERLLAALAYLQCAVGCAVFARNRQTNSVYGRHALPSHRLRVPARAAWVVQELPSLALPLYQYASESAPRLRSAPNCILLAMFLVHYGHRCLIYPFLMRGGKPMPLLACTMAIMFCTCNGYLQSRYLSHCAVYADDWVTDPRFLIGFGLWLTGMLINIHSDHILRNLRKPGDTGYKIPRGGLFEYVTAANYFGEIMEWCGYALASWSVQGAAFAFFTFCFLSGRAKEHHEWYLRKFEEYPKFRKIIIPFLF
Outline: (§1)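 Stably transfected HEK293 lines expressing 5AR-1 (HEK-I) or 5AR-2 (HEK-II) were sonicated in saccharose/Tris/EDTA buffer. The suspension was incubated at 37 °C for 30 min with 500 nM androstenedione solution plus [3H]androstenedione and an NADP/glucose/G6PDH regenerating system. Test compounds were added in 2% DMSO. The reaction was stopped with ether; steroids were extracted and analysed by radio-HPLC.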

[3] = molecular target: T2, 3-oxo-5-alpha-steroid 4-dehydrogenase 2 (Homo sapiens) (UniProt P31213); experiment: Inhibition of human 5alpha-2 reductase expressed in HEK293 cells assessed as suppression of conversion of [3]androstenedione at 10 uM incubated for 30 mins by radioactivity-based HPLC analysis; assay type: cell-based; outline: as §1
T2 sequence (whole entry): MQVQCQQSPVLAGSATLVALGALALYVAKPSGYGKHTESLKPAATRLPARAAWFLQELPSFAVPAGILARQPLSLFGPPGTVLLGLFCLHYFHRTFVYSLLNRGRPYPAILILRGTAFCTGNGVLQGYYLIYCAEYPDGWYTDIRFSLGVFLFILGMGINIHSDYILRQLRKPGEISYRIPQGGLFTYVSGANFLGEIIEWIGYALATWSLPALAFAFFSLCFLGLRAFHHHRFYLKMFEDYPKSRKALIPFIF

[4] = molecular target: T2, 3-oxo-5-alpha-steroid 4-dehydrogenase 2 (Homo sapiens); experiment: Inhibition of human 5alpha-2 reductase expressed in HEK293 cells assessed as suppression of conversion of [3]androstenedione at 2 uM incubated for 30 mins by radioactivity-based HPLC analysis; assay type: cell-based; outline: as §1
[5] = molecular target: T3, 3-oxo-5-alpha-steroid 4-dehydrogenase 2 (Homo sapiens, UniProt P31213); experiment: Inhibition of human 5alpha-2 reductase expressed in HEK293 cells assessed as suppression of conversion of [3]androstenedione incubated for 30 mins by radioactivity-based HPLC analysis; assay type: cell-based; outline: as §1
T3 sequence (P31213 whole entry): T2 sequence (whole entry)

Rattus norvegicus [6] = experiment: Increase in body weight gain in male wistar rat at 5ml/kg, po qd measured on 15th day after 24 hrs of last dose (Rvb=9.412+/-1.632g%); assay type: ADME, organism-based; conditions: in vivo
Rattus norvegicus [7] = experiment: Effect on organ weight in male wistar rat assessed as liver tissue weight per 100g at 5ml/kg, po qd measured on 15th day after 24 hrs of last dose (Rvb=2.994+/- 0.254 g/100g); assay type: ADME, organism-based; conditions: in vivo
Rattus norvegicus [8] = experiment: Effect on organ weight in male wistar rat assessed as ventral prostate tissue weight per 100g at 5ml/kg, po qd measured on 15th day after 24 hrs of last dose (Rvb=59.494+/- 4.733 mg/100g); assay type: functional, Prostate gland
Rattus norvegicus [9] = experiment: Effect on organ weight in male wistar rat assessed as dorsal prostate tissue weight per 100g at 5ml/kg, po qd measured on 15th day after 24 hrs of last dose (Rvb=50.325+/-7.519 mg/100g); assay type: functional, Prostate gland
Rattus norvegicus [10] = experiment: Effect on organ weight in male wistar rat assessed as seminal vesicles tissue weight per 100g at 5ml/kg, po qd measured on 15th day after 24 hrs of last dose (Rvb=175.439+/-12.833 mg/100g); assay type: ADME, organism-based; conditions: in vivo
Rattus norvegicus [11] = experiment: Effect on organ weight in male wistar rat assessed testis tissue weight per 100g at 5ml/kg, po qd measured on 15th day after 24 hrs of last dose (Rvb=1054.099+/- 55.648 mg/100g); assay type: ADME, organism-based; conditions: in vivo
Rattus norvegicus [12] = experiment: Effect on organ weight in male wistar rat assessed as adrenal tissue weight per 100g at 5ml/kg, po qd measured on 15th day after 24 hrs of last dose (Rvb=14.762 +/-0.600 mg/100g); assay type: ADME, organism-based; conditions: in vivo
Rattus norvegicus [13] = experiment: Effect on organ weight in male wistar rat assessed as vas deferens tissue weight per 100g at 5ml/kg, po qd measured on 15th day after 24 hrs of last dose (Rvb=67.613+/-3.248 mg/100g); assay type: functional
Rattus norvegicus [14] = experiment: Effect on organ weight in male wistar rat assessed as epididymis tissue weight per 100g at 5ml/kg, po qd measured on 15th day after 24 hrs of last dose (Rvb=187.356+/- 5.961 mg/100g); assay type: functional
Rattus norvegicus [15] = experiment: Decrease in ventral prostate organ weight in male wistar rat at 5ml/kg, po qd measured on 15th day after 24 hrs of last dose; assay type: functional, Prostate gland; parameters: scale not given: the % may be the effect or the level left
Rattus norvegicus [16] = experiment: Decrease in dorsal prostate organ weight in male wistar rat at 5ml/kg, po qd measured on 15th day after 24 hrs of last dose; assay type: functional, Prostate gland; parameters: scale not given: the % may be the effect or the level left
Rattus norvegicus [17] = experiment: Decrease in vas deferens organ weight in male wistar rat at 5ml/kg, po qd measured on 15th day after 24 hrs of last dose; assay type: functional; parameters: scale not given: the % may be the effect or the level left
Rattus norvegicus [18] = experiment: Decrease in epididymis organ weight in male wistar rat at 5ml/kg, po qd measured on 15th day after 24 hrs of last dose; assay type: functional; parameters: scale not given: the % may be the effect or the level left
Rattus norvegicus [19] = experiment: Toxicity in male wistar rat assessed induction of mortality at 5ml/kg, po qd measured on 15th day after 24 hrs of last dose; assay type: organism-based; conditions: in vivo
Outline: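 Mature male Wistar rats, groups of 5, standard diet. Compounds suspended in 0.50% CMC sodium given orally at 5 ml/kg once daily for 14 days; controls received vehicle only. Animals weighed and killed under ether on day 15, 24 h after last dose.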

[20] = Homo sapiens, DU-145, read-out: IC50

| SMILES | IC50 ([1]; du-145) | inhibition [2] | inhibition [3] | inhibition [4] | IC50 [5] | IC50 [1, 20] | Activity (Rattus norvegicus [6]) | Activity (Rattus norvegicus [7]) | Activity (Rattus norvegicus [8]) | Activity (Rattus norvegicus [9]) | Activity (Rattus norvegicus [10]) | Activity (Rattus norvegicus [11]) | Activity (Rattus norvegicus [12]) | Activity (Rattus norvegicus [13]) | Activity (Rattus norvegicus [14]) | Activity (Rattus norvegicus [15]) | Activity (Rattus norvegicus [16]) | Activity (Rattus norvegicus [17]) | Activity (Rattus norvegicus [18]) | Activity (Rattus norvegicus [19]) |
| --- | --- | --- | --- | --- | --- | --- | --- | --- | --- | --- | --- | --- | --- | --- | --- | --- | --- | --- | --- | --- |
| C[C@]12CCC(c3nnn[nH]3)=CC1=CC[C@@H]1[C@@H]2CC[C@@]2(C)[C@H]1CCC(=O)N2Cc1ccccc1 | ND(Unstable) |  |  |  |  |  |  |  |  |  |  |  |  |  |  |  |  |  |  |  |
| CN1C(=O)CC[C@H]2[C@@H]3CC=C4C=C(c5nnn[nH]5)CC[C@]4(C)[C@H]3CC[C@@]21C |  | 6.4% | 91.2% | 84.3% | 274 nM | 389000 nM | 15.456 g% | 3.328 g | 41.684 mg | 44.593 mg | 199.778 mg | 1233.129 mg | 16.362 mg | 59.796 mg | 170.447 mg | 29.94% | 11.39% | 11.56% | 9.03% | Non-toxic |
| CC(C)(C)NC(=O)[C@H]1CC[C@H]2[C@@H]3CC[C@H]4NC(=O)C=C[C@]4(C)[C@H]3CC[C@]12C [FINASTERIDE] |  |  |  |  | 40 nM | 548000 nM | 8.032 g% | 3.5097 g | 32.866 mg | 27.519 mg | 105.51 mg | 1058.022 mg | 16.575 mg | 57.843 mg | 160.371 mg | 44.76% | 45.32% | 14.45% | 14.4% |  |
| C[C@]12C=CC(=O)N[C@@H]1CC[C@@H]1[C@@H]2CC[C@]2(C)[C@@H](C(=O)Nc3cc(C(F)(F)F)ccc3C(F)(F)F)CC[C@@H]12 [DUTASTERIDE] |  |  |  |  |  |  | 11.914 g% | 3.209 g | 35.858 mg | 29.211 mg | 118.275 mg | 1067.385 mg | 14.208 mg | 52.802 mg | 155.415 mg |  |  |  |  |  |
| C[C@]12CCC(c3nnn[nH]3)=CC1=CC[C@@H]1[C@@H]2CC[C@@]2(C)[C@H]1CCC(=O)N2CCc1nnn[nH]1 | ND(Unstable) |  |  |  |  |  |  |  |  |  |  |  |  |  |  |  |  |  |  |  |
| CCN1C(=O)CC[C@H]2[C@@H]3CC=C4C=C(c5nnn[nH]5)CC[C@]4(C)[C@H]3CC[C@@]21C | ND(Unstable) |  |  |  |  |  |  |  |  |  |  |  |  |  |  |  |  |  |  |  |
| C[C@]12CCC(c3nnn[nH]3)=CC1=CC[C@@H]1[C@@H]2CC[C@]2(C)NC(=O)CC[C@@H]12 | Not Active | 9.6% | 100% | 90.6% | 220 nM |  | 15.498 g% | 3.215 g | 44.744 mg | 31.548 mg | 183.148 mg | 1152.287 mg | 16.421 mg | 42.532 mg | 166.584 mg | 24.79% | 37.31% | 37.09% | 11.09% | Non-toxic |
| C=CCN1C(=O)CC[C@H]2[C@@H]3CC=C4C=C(c5nnn[nH]5)CC[C@]4(C)[C@H]3CC[C@@]21C |  | 31.7% | 100% | 94.7% | 157 nM | 496000 nM | 19.229 g% | 3.548 g | 39.499 mg | 41.802 mg | 141.816 mg | 1318.403 mg | 24.261 mg | 42.548 mg | 169.924 mg | 33.61% | 16.94% | 37.07% | 9.3% | Non-toxic |
| C[C@]12CC[C@H]3[C@@H](CCC4=CC(=O)CC[C@@]43C)[C@@H]1CC[C@@H]2O [TESTOSTERONE] |  |  |  |  |  |  | 3.767 g% | 3.292 g | 70.923 mg | 45.124 mg | 167.305 mg | 1108.457 mg | 13.969 mg | 55.097 mg | 171.193 mg |  |  |  |  |  |
| CC(=O)n1nnnc1C1=CC2=CC[C@@H]3[C@H](CC[C@]4(C)NC(=O)CC[C@@H]34)[C@@]2(C)CC1 | ND(Unstable) |  |  |  |  |  |  |  |  |  |  |  |  |  |  |  |  |  |  |  |

From ChEMBL document CHEMBL3751829, “Synthesis and biological evaluation of 3-tetrazolo steroidal analogs: Novel class of 5α-reductase inhibitors” (Bioorg Med Chem, 2016)
